Reference: ChEMBL document CHEMBL4184175, “Design, synthesis and biological evaluation of novel indole-xanthendione hybrids as selective estrogen receptor modulators” (Bioorg Med Chem, 2018)
Active and inactive are the calls of the source. The rule behind the calls is not given here.

Assays:
[1] = system: T47D; assay: Antiproliferative activity against human T47D cells after 48 hrs by MTT assay
[2] = molecular target: T1, Estrogen receptor (Homo sapiens, UniProt P03372); assay: Displacement of Fluormone-tagged ES2 from human recombinant ERalpha after 2 hrs by fluorescence polarization assay
T1 sequence (P03372 whole entry): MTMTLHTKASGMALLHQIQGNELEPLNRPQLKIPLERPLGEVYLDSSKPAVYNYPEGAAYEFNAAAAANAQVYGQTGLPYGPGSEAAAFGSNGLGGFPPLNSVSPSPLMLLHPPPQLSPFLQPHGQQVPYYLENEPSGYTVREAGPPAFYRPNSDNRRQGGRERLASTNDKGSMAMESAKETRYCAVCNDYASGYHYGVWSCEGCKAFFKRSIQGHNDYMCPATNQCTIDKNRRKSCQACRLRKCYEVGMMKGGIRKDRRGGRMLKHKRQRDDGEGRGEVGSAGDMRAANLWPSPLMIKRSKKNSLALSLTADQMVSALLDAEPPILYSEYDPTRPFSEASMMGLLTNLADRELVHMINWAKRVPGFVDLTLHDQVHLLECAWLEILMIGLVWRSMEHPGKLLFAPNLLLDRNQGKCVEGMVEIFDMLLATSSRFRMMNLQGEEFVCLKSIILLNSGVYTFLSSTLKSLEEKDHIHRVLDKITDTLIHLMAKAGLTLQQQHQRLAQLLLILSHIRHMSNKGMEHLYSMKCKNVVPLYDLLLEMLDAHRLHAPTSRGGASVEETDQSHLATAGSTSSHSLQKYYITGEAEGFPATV

[3] = system: PBMC; assay: Cytotoxicity against human PBMC assessed as reduction in cell viability at 100 uM after 48 hrs by MTT assay; type: cell-based
In short: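 PBMCs isolated from human whole blood after RBC lysis, kept in RPMI-1640 with 10% FBS at 37 °C, 5% CO2; about 10^4 cells/well. MTT read-out as for T47D: 48 h exposure in FBS-free medium, MTT 0.5 mg/ml for 4 h, acidified DMSO, absorbance 570/620 nm, viability versus control.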

[4] = molecular target: T2, Estrogen receptor (Homo sapiens) (UniProt P03372); assay: Displacement of Fluormone-tagged ES2 from human recombinant ERalpha up to 1000 nM after 2 hrs by fluorescence polarization assay
T2 sequence (whole entry): T1 sequence (P03372 whole entry)
In short: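 Fluorescence polarization competition: DMSO serial dilutions of compound mixed 1:1 with human recombinant ER-α/Fluormone complex, at least 2 h at room temperature protected from light; excitation 535 nm, emission 590 nm. Controls: buffer with 4% DMSO (maximum), oestradiol (minimum), free tracer. Percent inhibition fitted by nonlinear regression; IC50 = half displacement of bound ligand.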

[5] = system: MCF7; assay: Antiproliferative activity against human MCF7 cells; type: functional
[6] = molecular target: T2, Estrogen receptor (Homo sapiens); assay: Binding affinity to ERalpha in human T47D cells assessed as downregulation of ERalpha mRNA level at 15 uM after 482 hrs by RT-PCR assay relative to control; type: cell-based; settings: in the assay text read “48 hrs” for “482 hrs”
In short: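 T47D treated with 15 µM for 48 h; total RNA extracted with TRIzol, quality checked, converted to cDNA. ER-α amplified with gene-specific primers alongside GAPDH as loading control; products run on 1.2% agarose with EtBr and quantified by densitometry, normalised to GAPDH, relative to untreated cells; three independent experiments.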

[7] = system: T47D; assay: Downregulation of ERalpha protein level in human T47D cells at 15 uM after 48 hrs by Western blot method relative to control; type: functional
In short: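 T47D cells grown in RPMI-1640 with 10% heat-inactivated FBS at 37 °C, 5% CO2, then exposed to 15 uM for 48 h. Lysis in modified RIPA (50 mM Tris-HCl pH 7.4, 1% NP-40, protease inhibitors); protein measured by Bradford. 50 ug run on 10% SDS-PAGE, then nitrocellulose. Rabbit anti-ER-alpha (HC-20) at 4 °C overnight, HRP secondary, ECL. Densitometry normalised to beta-actin versus untreated cells; three experiments.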

[8] = Drug uptake in human T47D cell cytosol at 15 uM after 24 hrs by DAPI staining based confocal laser scanning microscopic method; type: ADME, subcellular
[9] = Drug uptake in human T47D cell nucleus at 15 uM after 24 to 48 hrs by DAPI staining based confocal laser scanning microscopic method; type: ADME, subcellular
[10] = Drug uptake in human T47D cell plasma membrane at 15 uM after 24 hrs by DAPI staining based confocal laser scanning microscopic method; type: ADME, cell membranes

With `CC1CC(=O)C2=C(C1)OC1=C(C(=O)CCC1(C)C)C2c1cc2ccccc2n1Cc1ccccc1` (stereo unspecified) the IC50 [1] was 20.9 µM, the IC50 [2] was 0.356 µM and the Activity [3] was “Non-Toxic”.
For `O=C1CC(c2ccccc2)CC2=C1C(c1cc3ccccc3n1Cc1ccccc1)C1=C(CC(c3ccccc3)CC1=O)O2` (stereo unspecified), the inhibition [4] was “inactive” and the Activity [3] was “Non-Toxic”.
For `CC1(C)CC(=O)C2=C(C1)OC1=C(C(=O)CCC1)C2c1cc2ccccc2n1Cc1ccccc1` (stereo unspecified), the IC50 [1] was 23.5 µM, the IC50 [2] was 0.0184 µM and the Activity [3] was “Non-Toxic”.
With `CC1CC(=O)C2=C(C1)OC1=C(C(=O)CC(C)C1)C2c1cc2ccccc2n1Cc1ccccc1` (stereo unspecified) the IC50 [2] was 0.482 µM and the Activity [3] was “Non-Toxic”.
In the case of `CC1(C)CC(=O)C2=C(C1)OC1=C(C(=O)CC(C)(C)C1)C2c1cc2ccccc2n1Cc1ccccc1`, the IC50 [1] is reported as 24.6 µM, the IC50 [2] is reported as 0.0608 µM and the Activity [3] is reported as “Non-Toxic”.
For `CC1CC(=O)C2=C(C1)OC1=C(C(=O)CC(C)(C)C1)C2c1cc2ccccc2n1Cc1ccccc1` (stereo unspecified), the IC50 [1] was 19.8 µM, the IC50 [2] was 0.0266 µM and the Activity [3] was “Non-Toxic”.
`CC1(C)CC(=O)C2C(C1)Oc1ccc3ccccc3c1C2c1ccc(O)cc1` (stereo unspecified) gave an Activity [5] of 6.7 µg/mL.
For `CC1(C)CCC(=O)C2=C1OC1=C(C(=O)CCC1(C)C)C2c1cc2ccccc2n1Cc1ccccc1`, the inhibition [4] was “inactive” and the Activity [3] was “Non-Toxic”.
Compound `CC1(C)CCC(=O)C2=C1OC1=C(C(=O)CCC1)C2c1cc2ccccc2n1Cc1ccccc1` (stereo unspecified) has an Activity [6] of 54.3%, an Activity [7] of 32.18% and an IC50 [1] of 16.5 µM. For the same compound, the Drug uptake [8] was “Active”, the Drug uptake [9] was “Not Active” and the IC50 [2] was 0.055 µM. The Activity [3] was “Non-Toxic”.
In the case of `O=C1CCC2=C1C(c1cc3ccccc3n1Cc1ccccc1)C1=C(CCC1=O)O2`, the IC50 [1] is reported as 25 µM, the IC50 [2] is reported as 0.0512 µM and the Activity [3] is reported as “Non-Toxic”.
In the case of `O=c1[nH]c2c(c(=O)[nH]1)C(c1cc3ccccc3n1Cc1ccccc1)c1c([nH]c(=O)[nH]c1=O)O2`, the IC50 [1] is reported as 22.1 µM, the IC50 [2] is reported as 0.0611 µM and the Activity [3] is reported as “Non-Toxic”.
For `Oc1nc(S)nc2c1C(c1cc3ccccc3n1Cc1ccccc1)c1c(O)nc(S)nc1O2`, the inhibition [4] was “inactive” and the Activity [3] was “Non-Toxic”.
Work on `CC1CC(=O)C2=C(C1)OC1=C(C(=O)CCC1)C2c1cc2ccccc2n1Cc1ccccc1` (stereo unspecified) yielded an Activity [6] of 29.7%, an Activity [7] of 31.06% and an IC50 [1] of 17.9 µM. For the same compound, the Drug uptake [9] was “Not Active”, the IC50 [2] was 0.0166 µM and the Drug uptake [10] was “Active”. For the same compound, the Activity [3] was “Non-Toxic”.
For `CC1(C)CC(=O)C2=C(C1)OC1=C(C(=O)CCC1(C)C)C2c1cc2ccccc2n1Cc1ccccc1` (stereo unspecified), the IC50 [1] was 19.3 µM, the IC50 [2] was 0.587 µM and the Activity [3] was “Non-Toxic”.
Work on `CC/C(=C(\c1ccccc1)c1ccc(OCCN(C)C)cc1)c1ccccc1` [TAMOXIFEN] yielded an Activity [5] of 10 µg/mL.
For `Cc1c(-c2ccc(O)cc2)n(Cc2ccc(OCCN3CCCCCC3)cc2)c2ccc(O)cc12` [BAZEDOXIFENE], the IC50 [1] was 16.4 µM.
